KCNQ1 pot: potentiates or activates the human KCNQ1 potassium channel. P51787. CHO-K1 KCNQ1, thallium flux FluxOR fluorescence; active compounds read high. B-score at 10 µM. 310,000 compounds, 0.35% hits;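 active = fluorescence ratio B-score, a plate-corrected score, at least three library SD, with initial intensity B-score within 5 SD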
Target sequence (P51787 whole entry, looked up): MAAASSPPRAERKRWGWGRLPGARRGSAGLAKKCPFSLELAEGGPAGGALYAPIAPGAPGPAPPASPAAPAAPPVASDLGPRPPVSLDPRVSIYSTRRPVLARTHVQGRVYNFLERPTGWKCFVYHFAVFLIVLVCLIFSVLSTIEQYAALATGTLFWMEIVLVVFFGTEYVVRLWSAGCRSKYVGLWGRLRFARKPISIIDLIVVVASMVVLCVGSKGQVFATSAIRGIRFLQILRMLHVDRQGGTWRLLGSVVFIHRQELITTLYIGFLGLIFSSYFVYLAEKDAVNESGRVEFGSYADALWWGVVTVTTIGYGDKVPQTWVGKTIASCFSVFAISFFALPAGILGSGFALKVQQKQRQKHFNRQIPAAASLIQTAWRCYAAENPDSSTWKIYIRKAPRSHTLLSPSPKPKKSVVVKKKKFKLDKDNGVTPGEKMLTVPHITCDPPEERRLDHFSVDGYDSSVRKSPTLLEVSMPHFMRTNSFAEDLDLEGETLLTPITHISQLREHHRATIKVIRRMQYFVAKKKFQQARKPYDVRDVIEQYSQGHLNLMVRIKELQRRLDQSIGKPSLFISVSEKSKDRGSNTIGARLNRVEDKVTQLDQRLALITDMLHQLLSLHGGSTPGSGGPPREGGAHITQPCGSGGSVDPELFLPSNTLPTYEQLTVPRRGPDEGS
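Assay system: stable KCNQ1 CHO-K1 line; medium: assay buffer, equal DMSO in all wells; timing: 90 min dye loading and 20 min compound exposure, both at room temperature; technique: kinetic FluxOR thallium fluorescence, 10-s 1-Hz baseline, 110-s post-stimulus read; read-out basis: B score of baseline-normalized fluorescence ratio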
KCNK9 inh: human KCNK9 channel inhibition; 310,000 compounds, 1.2% hits; B-score at 10 µM; HEK293 KCNK9, FluxOR thallium flux fluorescence; active compounds read low;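 active = ratio B-score over 3 SD below the library mean, with starting fluorescence within 5 SD of its mean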;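 also: negative B-score means less thallium flux so channel inhibition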
Cl transport mod: modulates chloride dependent transport by human KCC2 | Q9H2X9 | KCC2 cells, thallium flux FluoZin-2 fluorescence | B-score of Tl+ flux slope (higher = more flux/activation; lower = inhibition) at 10 µM | 190,000 compounds, 2.2% hits;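 active = thallium flux slope and its plate-corrected score both differing from the plate sample mean at a set confidence after two filtering rounds, in either direction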;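 also: slope of fluorescence scaled to starting intensity during 10 to 20 s after thallium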
hERG rescue: shields human hERG channel from block by proarrhythmic agents; 310,000 compounds, 0.51% hits; AID 1511; Q12809; activation (rescue from dofetilide block), less the hit threshold, % at 10 µM; CHO-hERG, FluxOR thallium flux, dofetilide IC70 present;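 active = activation above the mean of controls blocked by dofetilide plus 5 SD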;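 also: thallium influx through hERG after potassium depolarization seen as dye fluorescence rise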
KCNQ1 inh: inhibitors of human KCNQ1 potassium channel | P51787 | CHO-K1 KCNQ1, FluxOR thallium flux fluorescence; active compounds read high | B-score at 10 µM | 310,000 compounds, 1.3% hits;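 active = compounds whose thallium flux B-score, printed positive for inhibition, exceeds three library SD while starting fluorescence stays within three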;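 also: channel opened by potassium depolarization with thallium stimulus after 20 min compound exposure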
KCNK3 inh: human KCNK3 channel inhibition, primary screen; O14649; CHO-KCNK3 thallium flux, FluxOR fluorescence; active compounds read low; B-score at 10 µM; 340,000 compounds, 0.84% hits; AID 602410;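 active = B-score under library mean minus 4 SD, starting fluorescence ratio at most library mean plus 5 SD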;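 also: more negative B-score means stronger inhibition of thallium flux through KCNK3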
KCC2 sec1: KCC2 (human) modulation, secondary assay. shares compounds with Cl transport mod. HEK293-KCC2, thallium flux, FluoZin2 fluorescence; active compounds read high. normalised thallium flux (F/F0 slope) at 10 µM. 3,700 compounds, 15% hits. AID 1713;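 active = thallium flux slope above the same plate's solvent-only control mean plus 3 SD; inconclusive = the two replicate wells disagree; inactive = no significant difference from solvent-only control wells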
KCC2 bumet counter: thallium flux despite bumetanide block in KCC2 cells, secondary assay 3. shares compounds with Cl transport mod. normalized thallium flux at 10 µM. HEK293-KCC2 + bumetanide/ouabain, thallium flux FluoZin2; active compounds read high. 3,700 compounds, 49% hits;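 active = thallium entry rate above the same plate's blocked-transporter control wells by more than 3 SD; inconclusive = the two repeat wells disagree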;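 also: raw slope of fluorescence over initial fluorescence between 10 and 20 s after thallium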
KCC2 secondary2: KCC2 (human) modulation, second secondary assay; shares compounds with Cl transport mod; HEK293-KCC2, thallium flux FluoZin2 fluorescence; actives lie on both sides; F/F0 rise rate, 10–20 s post-thallium; normalized thallium flux at 10 µM; 3,700 compounds, 23% hits; AID 1715;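 active = thallium flux slope more than 3 SD above or below the plate's solvent-only control mean, mostly below; inconclusive = the two repeat wells disagreed; inactive = no significant shift from solvent-only controls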
HEK293 Tl flux: parental HEK flux effect, counter-screen; shares compounds with Cl transport mod; thallium flux rate (normalised fluorescence) at 10 µM; AID 1716; HEK293 parental cells, thallium flux FluoZin2, ouabain; baseline-ratio fluorescence slope, 10–20 s after thallium; 3,700 compounds, 46% hits;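 active = thallium flux rate significantly above the same plate's solvent-only control wells, beyond their mean plus 3 SD; inconclusive = the two replicate wells gave conflicting results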
KCC2 ouabain: modulates human KCC2 on retest with ouabain; shares compounds with Cl transport mod; HEK293-KCC2, thallium flux FluoZin2 fluorescence; bidirectional: low = inhibitor, high = activator; raw Tl+ flux slope (below DMSO = inhibition, above = activation) at 10 µM; 3,700 compounds, 48% hits;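 active = thallium flux slope beyond 3 SD from same-plate DMSO control mean in most replicates, usually higher, sometimes lower; inconclusive = repeat tests gave conflicting results; inactive = no significant difference from controls in most replicates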;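 also: slope of initial-normalized fluorescence between seconds 10 and 20 after thallium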
HEK counter2: acts in parental HEK cells, second KCC2 counter-screen | HEK293 parental, thallium flux FluoZin-2 fluorescence slope | thallium flux slope at 10 µM | 3,700 compounds, 33% hits | AID 1718 | shares compounds with Cl transport mod;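 active = thallium flux slope above the same plate's solvent-control mean plus 3 SD in both duplicate wells; inconclusive = duplicate wells that disagreed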;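 also: run without ouabain in cells lacking the KCC2 cotransporter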
KCNK9 inh conf: confirmation of human KCNK9 potassium channel inhibitors | 4,900 compounds, 43% hits | HEK293 KCNK9 cells, FluxOR thallium flux fluorescence | inhibition, % at 10 µM | shares compounds with KCNK9 inh;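 active = thallium signal inhibited by more than 5 SD of the compound-free buffer control wells, on both duplicate plates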
Kir2-1 spec: selectivity of KCNK9 modulators against mouse Kir2.1; shares compounds with KCNK9 inh; Kir2.1 cells, FluxOR thallium flux fluorescence; inhibition, % at 10 µM; 4,900 compounds, 4% hits; AID 492993;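 active = thallium signal drop more than 5 SD beyond the mean of the no-compound control wells, seen in both duplicate plates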;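 also: signal is fluorescence rise after thallium addition divided by baseline fluorescence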
KCNK9 uninduced: second counter-screen for KCNK9 modulators: effect in non-induced cells; non-induced KCNK9-HEK293, FluxOR thallium flux; inhibition, % at 10 µM; 4,900 compounds, 40% hits; AID 492997; shares compounds with KCNK9 inh;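 active = thallium signal drop beyond 5 SD of the untreated control mean, on both duplicate plates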
KCNK3 confirm: confirmation of human KCNK3 two-pore domain potassium channel inhibitors; shares compounds with KCNK3 inh; CHO-KCNK3 thallium flux, FluxOR fluorescence; 0% buffer, 100% carvedilol maximal block; ratio percent of control, % at 10 µM; 2,400 compounds, 99% hits;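 active = ratio percent of control, averaged over triplicates, above buffer control mean plus 5 SD, cut at about 64% in these data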;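 also: ratio is the fluorescence rise from min to max over baseline after thallium stimulus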
KCNK3 uninduced: KCNK3 inhibitor counter-screen hit in non-induced cells; shares compounds with KCNK3 inh; non-induced KCNK3 parental cells, FluxOR thallium flux; active compounds read low; thallium flux ratio (lower = more inhibition) at 10 µM; 2,400 compounds, 40% hits;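 active = thallium flux ratio, averaged over three wells, more than 5 SD below the buffer control mean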;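 also: host cells are CHO cells without KCNK3 induction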
Each line names hits and unclear results; the compound was inactive in the other large screens (follow-up assays come after a bar, where shown). Most compounds without a hit are left out; they make up all but 4.1% or so of the library.

Cc1ccc(-c2nc(N)sc2CC(=O)OCC(=O)NC2CCCC(C)C2C)cc1 (configuration not stated)	none
Clc1ccccc1C(c1ccccc1)(c1ccccc1)n1ccnc1	KCNK9 inh -18, Cl transport mod -4.3, KCNK3 inh -11 | KCC2 sec1 inactive | KCC2 bumet counter inactive | KCC2 secondary2 inactive | HEK293 Tl flux 0.0057 | KCC2 ouabain inactive | HEK counter2 inactive | KCNK3 confirm 129 | KCNK3 uninduced 0.13
Cc1ccc(N(CC(=O)NC2CCCCC2)C(=O)CNC(=O)c2ccco2)cc1C	none (no result: Cl transport mod)
CC(C)(CNC(=S)NCCc1ccccc1)CNC(=S)NCCc1ccccc1	Cl transport mod -5.1, KCNQ1 inh 14, KCNK3 inh -9.4 | KCC2 sec1 inactive | KCC2 bumet counter inactive | KCC2 secondary2 inconclusive | HEK293 Tl flux inactive | KCC2 ouabain 0.013 | HEK counter2 inactive | KCNK3 confirm 116 | KCNK3 uninduced 0.1
CC1Cc2ccccc2N1C(=O)c1ccc(N2CCCCC2)c([N+](=O)[O-])c1 (configuration not stated)	KCNK9 inh -11, Cl transport mod -4.7 | KCC2 sec1 inactive | KCC2 bumet counter inconclusive | KCC2 secondary2 inconclusive | HEK293 Tl flux inactive | KCC2 ouabain 0.013 | HEK counter2 inactive | KCNK9 inh conf 49% | Kir2-1 spec inactive | KCNK9 uninduced 25%
Cc1ccccc1COc1ccc(/C=N/NC(=O)c2nnn(-c3nonc3N)c2CN2CCC(C)CC2)cc1	none (no result: Cl transport mod) | KCNK9 inh conf inactive | Kir2-1 spec inactive | KCNK9 uninduced inactive
COc1ccccc1OCCOCCOc1c(C)cc(C)cc1Br	Cl transport mod -5.4 | KCC2 sec1 inactive | KCC2 bumet counter inactive | KCC2 secondary2 inactive | HEK293 Tl flux inactive | KCC2 ouabain inactive | HEK counter2 inactive | KCNK9 inh conf inactive | Kir2-1 spec inactive | KCNK9 uninduced inactive
CCCCCCCCN1[C@@H](CC(=O)OC)c2cc(F)ccc2S1(=O)=O	none (no result: Cl transport mod)
N#Cc1sc2nc(-c3cccs3)cc(-c3ccccc3)c2c1N	none
CCCCCCCCC(=O)NNC(=O)c1c(O)c2ccccc2n(CCC)c1=O	Cl transport mod 6.3 | KCC2 sec1 inactive | KCC2 bumet counter 0.012 | KCC2 secondary2 inactive | HEK293 Tl flux 0.015 | KCC2 ouabain inactive | HEK counter2 inconclusive | KCNK9 inh conf inactive | Kir2-1 spec inactive | KCNK9 uninduced inactive
Cc1c(N(C)S(=O)(=O)c2ccc(Cl)c(C(=O)NCC(C)(C)N3CCOCC3)c2)c(=O)n(-c2ccccc2)n1C	none (no result: KCNQ1 pot, KCNK9 inh, Cl transport mod, hERG rescue, KCNQ1 inh)
O=C1OC(c2cccs2)=N/C1=C\c1ccc(-c2ccccc2Cl)o1	KCNK9 inh -7.9 (no result: Cl transport mod) | KCC2 sec1 inactive | KCC2 bumet counter inactive | KCC2 secondary2 inactive | HEK293 Tl flux 0.0049 | KCC2 ouabain inconclusive | HEK counter2 inactive | KCNK3 confirm 141 | KCNK3 uninduced 0.11
Cc1ccc(CSCC(=O)Nc2ccccc2F)cc1	none | KCNK9 inh conf inactive | Kir2-1 spec inactive | KCNK9 uninduced inactive
Cc1ccc(OCc2nc(C#N)c(NCc3ccc4c(c3)OCO4)o2)cc1	KCNK9 inh -7.8, KCNK3 inh -12 | KCC2 sec1 inactive | KCC2 bumet counter inconclusive | KCC2 secondary2 inconclusive | HEK293 Tl flux inconclusive | KCC2 ouabain 0.012 | HEK counter2 inactive | KCNK3 confirm 148 | KCNK3 uninduced 0.13
O=C(Nc1ccccc1-c1nnc(SCc2ccc(Cl)cc2)o1)c1ccccc1	none (no result: Cl transport mod)
COc1cccc(C2Oc3ccccc3C3CC(c4cccs4)=NN32)c1 (configuration not stated)	KCNK9 inh -12, Cl transport mod 6.5 | KCC2 sec1 inactive | KCC2 bumet counter 0.019 | KCC2 secondary2 inactive | HEK293 Tl flux 0.013 | KCC2 ouabain inactive | HEK counter2 0.016 | KCNK9 inh conf 60% | Kir2-1 spec inactive | KCNK9 uninduced inactive
O=C(NCc1nnc(SCC(=O)N2CCOCC2)o1)c1c(F)cccc1F	none (no result: Cl transport mod)
COc1ccc(-c2cn(-c3ccc(C)cc3)c(=O)n2CC(=O)Nc2ccc(OC)cc2OC)cc1	none (no result: Cl transport mod) | KCC2 sec1 inactive | KCC2 bumet counter inactive | KCC2 secondary2 inactive | HEK293 Tl flux inactive | KCC2 ouabain inactive | HEK counter2 inactive | KCNK9 inh conf inactive | Kir2-1 spec inactive | KCNK9 uninduced inactive
O=C(N/N=C/C1=C(N2CCOCC2)C(=C\c2ccccc2)/CC1)Nc1ccccc1	none
COc1ccc(COC(=O)c2ccc(C)c(S(=O)(=O)N3CCOCC3)c2)cc1F	none (no result: Cl transport mod)
COc1ccc(OC)c(-c2csc(NC(=O)c3ccc4c(c3)OCO4)n2)c1	Cl transport mod 6.7, KCNK3 inh -9.3 | KCC2 sec1 inactive | KCC2 bumet counter inactive | KCC2 secondary2 inactive | HEK293 Tl flux inactive | KCC2 ouabain inactive | HEK counter2 inactive | KCNK3 confirm 92 | KCNK3 uninduced inactive
O=C(NCCc1ccccc1F)C1CC(=O)N(c2cccc(C(F)(F)F)c2)C1 (configuration not stated)	none (no result: KCNQ1 pot, KCNK9 inh, Cl transport mod, hERG rescue, KCNQ1 inh)

Bioassay records deposited in PubChem BioAssay by several laboratories.
